{"data": "Results of several laboratories", "target": "Tyrosine-protein kinase Fyn (FYN, Homo sapiens, UniProt P06241)", "note": "Lines come from different studies, so protocols differ."}
{"Structure (SMILES)": "N[C@@H]1CCN(c2nccc(-c3cnn4ncccc34)n2)C1", "read-out": "binding", "tested at": "1 µM", "remaining binding": "100%"}
{"Structure (SMILES)": "O=C(Nc1c[nH]nc1C(=O)NC1CCNCC1)c1cc(F)cc(F)c1", "read-out": "binding", "technique": "competition with immobilised ligand", "tested at": "1 µM", "remaining binding": "100%"}
{"Structure (SMILES)": "C[C@@H]1CCN(c2nccc(-c3cnn4ncccc34)n2)C1", "read-out": "binding", "tested at": "1 µM", "remaining binding": "88%"}
{"Structure (SMILES)": "COc1cnc(Nc2cccc(S(N)(=O)=O)c2)nc1N1CCN(c2ccccc2)C(=O)C1", "read-out": "binding", "technique": "competition with immobilised ligand", "tested at": "1 µM", "remaining binding": "100%"}
{"Structure (SMILES)": "C=CC(=O)N1CCC(C(=O)NCC(=O)N2CCN(c3nc(-c4cnc(N)nc4C(F)F)nc(N4CCOCC4)n3)CC2)CC1", "read-out": "binding", "technique": "competition with immobilised ligand", "tested at": "1 µM", "remaining binding": "100%"}
{"Structure (SMILES)": "CN(C)c1nccc(-c2cnc3ncccn23)n1", "read-out": "binding", "tested at": "1 µM", "remaining binding": "99%"}
{"Structure (SMILES)": "C[C@H](c1ccc(F)cc1)N(Cc1cccc(C(=O)O)c1)C(=O)c1cnc2ccccc2c1", "read-out": "cell-free assay", "technique": "competition with immobilised ligand", "tested at": "1 µM", "remaining binding": "63%"}
{"Structure (SMILES)": "CCN1CCN(Cc2ccc(C(=O)Nc3ccc(C)c(Oc4ccc5c(c4)CC(=O)N5)c3)cc2C(F)(F)F)CC1", "read-out": "binding", "technique": "competition with immobilised ligand", "tested at": "1 µM", "remaining binding": "90%"}
{"Structure (SMILES)": "c1cnn2ncc(-c3ccnc(N4CCC45COC5)n3)c2c1", "read-out": "binding", "tested at": "1 µM", "remaining binding": "79%"}
{"Structure (SMILES)": "O=C(c1ccc(Nc2ncc(Cl)c(-c3cc4ccccc4s3)n2)cc1)N1CCC(N2CCCC2)CC1", "read-out": "binding", "technique": "competition with immobilised ligand", "tested at": "1 µM", "remaining binding": "96%"}
{"Structure (SMILES)": "COc1ncc2cc3ccccc3nc2c1C#N", "read-out": "cell-free assay", "technique": "competition with immobilised ligand", "tested at": "5 µM", "remaining binding": "100%"}
{"Structure (SMILES)": "Cn1cc(Cl)c2c(Oc3c(F)cc(Nc4cc(Cl)nc(N)n4)cc3F)ccnc21", "read-out": "cell-free assay", "technique": "competition with immobilised ligand", "tested at": "0.1 µM", "remaining binding": "80%"}
{"Structure (SMILES)": "CC1CCCN1c1nccc(-c2cnn3ncccc23)n1 (stereo not drawn)", "read-out": "binding", "tested at": "1 µM", "remaining binding": "69%"}
{"Structure (SMILES)": "C[C@@H]1CN(c2cc(-c3n[nH]c4ccc(OC5(C)CC5)cc34)ncn2)C[C@H](C)O1", "read-out": "cell-free assay", "technique": "competition with immobilised ligand", "tested at": "0.1 µM", "remaining binding": "100%"}
{"Structure (SMILES)": "c1cncc(-c2cccc(Nc3nccc(NC4CCCCC4)n3)c2)c1", "read-out": "binding", "technique": "competition with immobilised ligand", "tested at": "10 µM", "remaining binding": "45%"}
{"Structure (SMILES)": "COc1ccc2c(c1)O[C@H](c1ccc(OC)c(OC)c1)C[C@@H]2NC(=O)C1(c2ccc3c(c2)OC(F)(F)O3)CC1", "read-out": "cell-free assay", "technique": "competition with immobilised ligand", "tested at": "1 µM", "remaining binding": "100%"}
{"Structure (SMILES)": "FC(F)(F)Oc1cccc(-c2cnc3ccc(-c4ccncc4)nn23)c1", "read-out": "cell-free assay", "technique": "competition with immobilised ligand", "tested at": "5 µM", "remaining binding": "51%"}
{"Structure (SMILES)": "CS(=O)(=O)N1CCCC(NC(=O)[C@H](CCC2CCCCC2)NC(=O)c2ccc(CNC(=O)c3cnc4ccccn34)cc2)C1 (stereo partly drawn)", "read-out": "cell-free assay", "technique": "competition with immobilised ligand", "tested at": "0.1 µM", "remaining binding": "80%"}
{"Structure (SMILES)": "O=C(NCCCN1CCOCC1)c1ccc(Nc2ncc(Cl)c(-c3ccc(Cl)s3)n2)cc1", "read-out": "binding", "technique": "competition with immobilised ligand", "tested at": "1 µM", "remaining binding": "100%"}
{"Structure (SMILES)": "CS(=O)(=O)NCC[C@H](NC(=O)c1cncc2c1cnn2-c1ccc(F)cc1)c1ccnc(S(C)(=O)=O)c1", "read-out": "cell-free assay", "technique": "competition with immobilised ligand", "tested at": "1 µM", "remaining binding": "100%"}
{"Structure (SMILES)": "O=C(NCCCN1CCOCC1)c1ccc(Nc2nccc(-c3cc4ccccc4s3)n2)cc1", "read-out": "binding", "technique": "competition with immobilised ligand", "tested at": "1 µM", "remaining binding": "94%"}
